5 compounds from PubChem BioAssay AID651740 (Broad Institute, 2012) can be followed below.

The structures appear in SMILES notation. The campaign covered roughly 5,600 compounds. About 1,200 (21%) were called active. Roughly 3% stayed inconclusive and do not appear here. These entries were drawn from the full list. Values without a mark were called inactive.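 The calls were made as follows: active = mean inhibition above about 95%, with at least 55% of replicates also reaching it (limit read from the data); inconclusive = meets just one of the two conditions; inactive = meets neither condition.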

The experiment in a line: Trypanosoma cruzi growth blockers in host fibroblasts – NIH3T3 host cells, beta-gal parasites, cherry-pick, set 2, confirmation (AID 651740).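 Also: plate controls were neutral control median for no effect and positive control median for full effect.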 As to conditions: T. cruzi beta-gal in NIH3T3, GalScreen luminescence, 90 h; at 2.09 µM; stronger effect = higher value. A digest of the protocol: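 Technique: GalScreen lysis and luminescent beta-gal signal | Test system: T. cruzi Tulahuen C4 (beta-gal) in NIH/3T3 cells | Amount: 5,000 fibroblasts/well | Reagent: 5000 parasites/well | Times: ≥90 h infection with compound, 60 min read delay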
`COc1ccc(C#Cc2ccc([C@H]3[C@H](CO)N4CCCCN(C(=O)Cc5ccccc5)C[C@@H]34)cc2)cc1`: the inhibition was 111% (active).

As to `O=C(Cc1ccccn1)N1CCCCN2[C@@H](CO)[C@@H](c3ccc(C#Cc4ccccc4)cc3)[C@@H]2C1`, the inhibition was 56.8%. As for `COc1ccc(-c2ccc([C@H]3[C@H](CO)N4CCCCN(C(=O)Cc5ccncc5)C[C@@H]34)cc2)cc1`, the inhibition was 66.4%. In the case of `C/C=C/c1ccc([C@H]2[C@H](CO)N3CCCCN(C(=O)Cc4ccncc4)C[C@@H]23)cc1` it was 82.3%; in that of `O=C(Cc1cccnc1)N1CCCCN2[C@@H](CO)[C@H](c3ccc(C#CC4CCCC4)cc3)[C@@H]2C1`, 46.3%.
